Reference: ChEMBL document CHEMBL1145990, “Synthesis and in vitro antitumor activity of phenanthrolin-7-one derivatives, analogues of the marine pyridoacridine alkaloids ascididemin and meridine: structure-activity relationship” (J Med Chem, 2003)

Assays:
LoVo = experiment: In vitro antitumor effects against human LoVo cell lines.; assay type: functional, cell-based
Procedure, shortened: (§1)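 Cells grown at 37°C in sealed dishes in MEM with 5% FCS, seeded at 40000 cells/mL and allowed 24 h to plate. Six concentrations from 10 µM to 0.1 nM were tested. Growth was read by MTT reduction to formazan at 570 nm (630 nm reference), in sextuplicate. IC50 is the concentration giving 50% growth inhibition versus control, as the mean of three independent assays.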

U373 MG = experiment: In vitro antitumor effects against human U-373MG cell lines.; assay type: functional, cell-based, U-373MG ATCC; procedure, shortened: as §1
A-427 = experiment: In vitro antitumor effects against human A-427 cell lines.; assay type: functional, cell-based; procedure, shortened: as §1
T-24 = experiment: In vitro antitumor effects against human T24 cell lines.; assay type: functional, cell-based; procedure, shortened: as §1
Mus musculus = experiment: Maximum tolerated dose following single i.p. injection to B6D2F1/jico mice.; assay type: functional
Procedure, shortened: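 Healthy non-tumour-bearing B6D2F1 mice given one acute intraperitoneal dose at 5, 10, 20, 40, 80 or 160 mg/kg. Three mice per dose group. Survival and body weight recorded for up to 28 days after injection. MTD taken as the highest dose tolerable acutely.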

PC-3 = experiment: In vitro antitumor effects against human PC-3 cell lines.; assay type: functional, cell-based; procedure, shortened: as §1
HCT-15 = experiment: In vitro antitumor effects against human HCT-15 cell lines.; assay type: functional, cell-based; procedure, shortened: as §1
SW1088 = experiment: In vitro antitumor effects against human SW 1088 cell lines.; assay type: functional, cell-based
J82 = experiment: In vitro antitumor effects against human J82 cell lines.; assay type: functional, cell-based; procedure, shortened: as §1
U-87 MG = experiment: In vitro antitumor effects against human U87MG cell lines.; assay type: functional, cell-based, U-87MG ATCC; procedure, shortened: as §1
MCF7 = experiment: In vitro antitumor effects against human MCF-7 cell lines.; assay type: functional, cell-based; procedure, shortened: as §1
A549 = experiment: In vitro antitumor effects against human A-549 cell lines.; assay type: functional, cell-based; procedure, shortened: as §1
T47D = experiment: In vitro antitumor effects against human T-47D cell lines.; assay type: functional, cell-based; procedure, shortened: as §1

| Structure (SMILES) | IC50 (LoVo) | IC50 (U373 MG) | IC50 (A-427) | IC50 (T-24) | MTD (Mus musculus) | IC50 (PC-3) | IC50 (HCT-15) | IC50 (SW1088) | IC50 (J82) | IC50 (U-87 MG) | IC50 (MCF7) | IC50 (A549) | IC50 (T47D) |
| --- | --- | --- | --- | --- | --- | --- | --- | --- | --- | --- | --- | --- | --- |
| O=C1c2ncccc2-c2nccc3ccnc1c23 | 2000 nM | 4000 nM | 700 nM | 800 nM | 10 mg/kg | 900 nM | 600 nM | 5 µM | 5 µM | 6000 nM | 600 nM | 3000 nM | 0.8 µM |
| COc1ccnc2c1-c1nccc3ccnc(c13)C2=O | 300 nM | 100 nM | 70 nM | 300 nM | 5 mg/kg | 900 nM | 100 nM | 2 µM | 2 µM | 100 nM | 200 nM | 300 nM | 3 µM |
| COc1ccc2c(n1)C(=O)c1ncc(OC)c3ccnc-2c13 | 600 nM | 800 nM | 500 nM | 600 nM | >160 mg/kg | 1000 nM | 600 nM | 0.5 µM | 8 µM | 700 nM | 500 nM | 800 nM | 1 µM |
| COc1ccc2c(n1)C(=O)c1nccc3ccnc-2c13 | 5000 nM | 6000 nM | 6000 nM | 6000 nM | 40 mg/kg | 6000 nM | 6000 nM | 5 µM | 5 µM | 6000 nM | 5000 nM | 9000 nM | 6 µM |
| COc1cnc2c3c(nccc13)-c1c(N(C)C)ccnc1C2=O | 3000 nM | 5000 nM | 3000 nM | 5000 nM | >160 mg/kg | 6000 nM | 3000 nM | 6 µM | 6 µM | 3000 nM | 4000 nM | 3000 nM | 4 µM |
| COc1ccnc2c1C(=O)c1ncc(OC)c3ccnc-2c13 | 800 nM | 2000 nM | 800 nM | 2000 nM | 80 mg/kg | 800 nM | 3000 nM | 3 µM | 5 µM | 800 nM | 2000 nM | 5000 nM | 5 µM |
| COc1cnc2c3c(nccc13)-c1ncccc1C2=O | 5000 nM | 600 nM | 500 nM | 500 nM | >160 mg/kg | 500 nM | 700 nM | 0.3 µM | 4 µM | 300 nM | 400 nM | 500 nM | 7 µM |
| COc1ccc2c(n1)-c1nccc3ccnc(c13)C2=O | > 10000 nM | 5000 nM | 6000 nM | 5000 nM | >160 mg/kg | 6000 nM | 6000 nM | 5 µM | 5 µM | 6000 nM | 5000 nM | 9000 nM | 6 µM |
| CN(C)c1cc(Cl)nc2c1-c1nccc3ccnc(c13)C2=O | 5000 nM | 6000 nM | 6000 nM | 6000 nM | 40 mg/kg | > 10000 nM | 5000 nM | 5 µM | 5 µM | 6000 nM | 6000 nM | > 10000 nM | 4 µM |
| CN(C)c1ccnc2c1-c1nccc3ccnc(c13)C2=O | 2000 nM | 1000 nM | 900 nM | 1000 nM | 10 mg/kg | 4000 nM | 2000 nM | 5 µM | 4 µM | 2000 nM | 900 nM | 1000 nM | 4 µM |
| COc1cc(OC)c2c(n1)C(=O)c1nccc3ccnc-2c13 | 4000 nM | 6000 nM | 5000 nM | 6000 nM | 40 mg/kg | 6000 nM | 5000 nM | 5 µM | 5 µM | 5000 nM | 5000 nM | 6000 nM | 5 µM |
| COc1ccnc2c1C(=O)c1nccc3ccnc-2c13 | 900 nM | 800 nM | 800 nM | 700 nM | 10 mg/kg | 600 nM | 800 nM | 0.9 µM | 3 µM | 4000 nM | 600 nM | 800 nM | 0.4 µM |
| COc1ccnc2c1-c1nccc3c(OC)cnc(c13)C2=O | 8 nM | 7 nM | 6 nM | 9 nM | 20 mg/kg | 40 nM | 40 nM | 0.008 µM | 0.2 µM | 8 nM | 30 nM | 5 nM | 0.06 µM |
| O=C1c2cccnc2-c2nccc3ccnc1c23 | 2000 nM | 800 nM | 7000 nM | 300 nM | 10 mg/kg | 5000 nM | 900 nM | 4 µM | 5 µM | 500 nM | 200 nM | 800 nM | 0.7 µM |
| O=C1c2c(Cl)ccnc2-c2nccc3ccnc1c23 | 1000 nM | 4000 nM | 700 nM | 3000 nM | 20 mg/kg | 5000 nM | 1000 nM | 4 µM | 4 µM | 800 nM | 600 nM | 800 nM | 1 µM |
| COc1cnc2c3c(nccc13)-c1cccnc1C2=O | 700 nM | 70 nM | 70 nM | 60 nM | >160 mg/kg | 80 nM | 90 nM | 0.08 µM | 0.8 µM | 50 nM | 60 nM | 50 nM | 6 µM |
| O=C1c2nccc(O)c2-c2nccc3ccnc1c23 | 5000 nM | 6000 nM | 6000 nM | 8000 nM | 10 mg/kg | > 10000 nM | 6000 nM | 6 µM | 6 µM | 8000 nM | 5000 nM | 6000 nM | 6 µM |
